Results taken from ChEMBL document CHEMBL3102812 (J Med Chem, 2013).
In brackets after ≈: the same amount, converted by molar mass. Activity calls are given as the source filed them. The calls are words filed in the database; no cut-off is given here.

Columns and labels:
[1] = system: Trypanosoma cruzi; experiment: Antitrypanosomal activity against Trypanosoma cruzi Tulahuen 6 infected in Swiss mouse assessed as mouse survival at 10 mg/kg, po qd administered on day 8 post-infection for 20 days measured on day 28 post-infection by microscopic analysis; format: functional, organism-based; set-up: dose 10 mg/kg
Method in brief: (§1)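 Outbred female Swiss mice (~8 weeks) infected with mouse-passaged Tulahuen TcVI trypomastigotes; oral dosing once daily for 20 days from day 8 post-infection, suspension in 0.5% HPMC, 0.4% Tween 80, 0.5% benzyl alcohol, 5% DMSO in water; blood parasitemia by microscopy (LOD 20 000 parasites/mL); mice with recurring parasitemia euthanized; survival counted per starting group; 10-day untreated period days 28–37.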

[2] = system: Trypanosoma cruzi; experiment: Antitrypanosomal activity against Trypanosoma cruzi Tulahuen 6 infected in Swiss mouse assessed as mouse survival at 20 mg/kg, po qd administered on day 8 post-infection for 20 days followed by 10 days non-treatment measured on day 37 post-infection by microscopic analysis; format: functional, organism-based; set-up: dose 20 mg/kg; method in brief: as §1
[3] = system: Trypanosoma cruzi; experiment: Antitrypanosomal activity against Trypanosoma cruzi Tulahuen 6 infected in Swiss mouse assessed as reduction in blood parasitemia at 20 mg/kg, po qd administered on day 8 post-infection for 10 days by microscopic analysis; format: functional, organism-based; set-up: dose 20 mg/kg
Method in brief: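 Infected Swiss mice dosed orally at 20 mg/kg once daily for up to 10 days starting day 8 pi; blood parasitemia followed by microscopy throughout dosing, scored as cleared or not during the dosing period.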

[4] = system: Trypanosoma cruzi; experiment: Antitrypanosomal activity against Trypanosoma cruzi Tulahuen 6 infected in Swiss mouse at 20 mg/kg, po qd administered on day 8 post-infection for 20 days followed by 10 days non-treatment period followed by three cycles of immunosuppression measured on day 58 post-infection by PCR analysis; format: functional, organism-based; set-up: dose 20 mg/kg
[5] = system: Trypanosoma cruzi; experiment: Antitrypanosomal activity against Trypanosoma cruzi Tulahuen 6 infected in Swiss mouse assessed as mouse survival at 20 mg/kg, po qd administered on day 8 post-infection measured on same day by microscopic analysis; format: functional, organism-based; set-up: dose 20 mg/kg
[6] = system: Trypanosoma cruzi; experiment: Antitrypanosomal activity against Trypanosoma cruzi Tulahuen 6 amastigotes infected in rat L6 cells after 96 hrs by colorimetric method; format: functional, organism-based; conditions: Tulahuen 6, L6, 96 h
[7] = system: Mus musculus; experiment: Toxicity in Swiss mouse at 20 mg/kg, po; conditions: in vivo
[8] = Kinetic aqueous solubility of the compound in phosphate buffer at pH 2 by nephelometric analysis; conditions: for solubility kinetic: phosphate buffer
[9] = Partition coefficient, log D of the compound at pH 7.4 by chromatographic method; conditions: octanol/water
[10] = Kinetic aqueous solubility of the compound in phosphate buffer at pH 6.5 by nephelometric analysis
[11] = target: Cytochrome P450 3A4 (Homo sapiens, UniProt P08684); experiment: Inhibition of CYP3A4 in human liver microsomes assessed as 6beta-hydroxylation of testosterone
Sequence of Cytochrome P450 3A4 (P08684 whole entry): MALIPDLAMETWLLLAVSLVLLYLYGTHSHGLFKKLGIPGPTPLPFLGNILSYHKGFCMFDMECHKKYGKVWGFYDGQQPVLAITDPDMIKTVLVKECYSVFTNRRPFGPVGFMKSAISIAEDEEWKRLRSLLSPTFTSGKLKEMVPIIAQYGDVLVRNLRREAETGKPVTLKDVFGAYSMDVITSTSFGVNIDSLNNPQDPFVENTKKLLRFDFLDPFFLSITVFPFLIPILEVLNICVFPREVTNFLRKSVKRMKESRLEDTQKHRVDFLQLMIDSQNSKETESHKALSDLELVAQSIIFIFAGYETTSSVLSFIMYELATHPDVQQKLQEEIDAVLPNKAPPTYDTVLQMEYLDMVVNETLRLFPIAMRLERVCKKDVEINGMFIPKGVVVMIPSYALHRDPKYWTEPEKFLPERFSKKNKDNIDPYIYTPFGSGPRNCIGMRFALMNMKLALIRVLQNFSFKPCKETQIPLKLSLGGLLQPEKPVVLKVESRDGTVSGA

[12] = system: Mus musculus; experiment: Toxicity in Swiss mouse assessed as weight loss at 50 mg/kg, po bid for 2.5 days; format: organism-based; set-up: dose 50 mg/kg, route oral; conditions: in vivo, 60 h
Method in brief: (§2)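 Acute toxicity by stepwise cumulative oral dosing in two mice per compound: 25 and/or 50 mg/kg twice daily for 2.5 days to […]; animals observed for 1 week after the last dose for adverse effects and weight loss.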

[13] = system: Mus musculus; experiment: Toxicity in Swiss mouse assessed as weight loss at 25 mg/kg, po bid for 2.5 days; format: organism-based; set-up: dose 25 mg/kg, route oral; conditions: in vivo, 60 h; method in brief: as §2
[14] = system: Trypanosoma cruzi; experiment: Antitrypanosomal activity against Trypanosoma cruzi Tulahuen 6 infected in Swiss mouse assessed as mouse survival at 20 mg/kg, po qd administered on day 8 post-infection for 20 days measured on day 28 post-infection by microscopic analysis; format: functional, organism-based; set-up: dose 20 mg/kg
[15] = Half life in Swiss mouse at 20 mg/kg, po by LC/MS analysis; format: ADME, organism-based; set-up: dose 20 mg/kg, route oral; conditions: in vivo
[16] = Half life in Swiss mouse at 2 mg/kg, iv by LC/MS analysis; format: ADME, organism-based; set-up: dose 2 mg/kg, route intravenous; conditions: in vivo
[17] = Volume of distribution at steady state in Swiss mouse at 2 mg/kg, iv and 20 mg/kg, po by LC/MS analysis; format: ADME, organism-based; conditions: in vivo, read-out: Vdss
[18] = system: Mus musculus; experiment: Oral bioavailability in Swiss mouse at 20 mg/kg by LC/MS analysis; format: ADME, organism-based; conditions: in vivo
[19] = Plasma clearance in Swiss mouse at 2 mg/kg, iv and 20 mg/kg, po by LC/MS analysis; format: ADME, organism-based

SMILES | Activity [3] | IC50 [6] [nM] | Activity [7] | solubility kinetic [8] [µg/mL] | chromatographic logD [9] | solubility kinetic [10] [µg/mL] | IC50 [11] [nM] | further results
CC[C@@H]([C@H](C)O)n1ncn(-c2ccc(N3CCN(c4ccc(OC[C@@H]5CO[C@@](Cn6cncn6)(c6ccc(F)cc6F)C5)cc4)CC3)cc2)c1=O [POSACONAZOLE] | Active | 1 | Non-toxic | – | – | – | – | Activity [1]: Active; Activity [2]: Active; Activity [4]: Active; Activity [5]: Active
CC(C)(C)CC(=O)N1CCC(N(c2ccc(Cl)cc2)c2cccnc2)CC1 | – | – | – | > 100 | 4.2 | 6.3 (≈ 16.3 µM) | – | –
FC(F)(F)c1ccc(N(c2cccnc2)C2CCN(c3ccc(Cl)cc3)CC2)cc1 | – | – | – | > 100 | > 5.3 | < 1.6 | – | –
CS(=O)(=O)c1ccc(N2CCN(C(=O)C(c3ccc(Cl)cc3)c3cccnc3)CC2)cc1 (stereo unspecified) | – | 2 | Non-toxic | > 100 | 3 | 6.3 (≈ 13.4 µM) | 4000 | –
N#Cc1ccc(C(C(=O)N2CCN(c3ccc(C(F)(F)F)nc3)CC2)c2cccnc2)cc1 (stereo unspecified) | – | – | – | > 100 | 3 | 25 (≈ 55.4 µM) | > 20000 | –
Fc1cc(Cl)ccc1C(NC1CCN(c2ccc(C(F)(F)F)cc2)CC1)c1cccnc1 (stereo unspecified) | Active | 11 | Non-toxic | – | – | – | – | –
N#Cc1ccc(N(c2cccnc2)C2CCN(c3ccc(C(F)(F)F)cc3)CC2)cc1 | – | 3 | Non-toxic | 25 (≈ 59.2 µM) | 4.7 | < 1.6 | – | –
N#Cc1ccc(C(C(=O)N2CCN(c3ccc(C(F)(F)F)cn3)CC2)c2cccnc2)cc1 (stereo unspecified) | – | 12 | Non-toxic | 50 (≈ 111 µM) | 3.5 | 6.3 (≈ 14 µM) | > 20000 | –
Cc1cc(C(=O)NC2CCN(C(c3ccc(C#N)cc3)c3cccnc3)CC2)n(C)n1 (stereo unspecified) | inactive | 47 | Non-toxic | – | – | – | – | –
N#Cc1cccc(N2CCC(NC(c3cccnc3)c3ccc(Cl)cc3F)CC2)c1 (stereo unspecified) | inactive | 13 | Non-toxic | – | – | – | – | –
FC(F)(F)c1ccc(N(c2cncnc2)C2CCN(c3ccc(C(F)(F)F)cn3)CC2)cc1 | – | 5 | Non-toxic | 12.5 (≈ 26.7 µM) | 4.9 | < 1.6 | 6300 | –
O=C(C(c1ccc(Cl)cc1)c1cccnc1)N1CCN(c2ccc(C(F)(F)F)nc2)CC1 (stereo unspecified) | – | 8 | Non-toxic | 50 (≈ 108 µM) | 3.7 | 6.3 (≈ 13.7 µM) | > 20000 | –
Cc1ncsc1C(=O)N1CCC(NC(c2ccc(C(F)(F)F)cc2)c2cccnc2)CC1 (stereo unspecified) | inactive | 58 | Non-toxic | – | – | – | – | –
N#Cc1ccc(C(c2cccnc2)N2CCC(NC(=O)c3ccccc3)CC2)cc1 (stereo unspecified) | inactive | 24 | Non-toxic | – | – | – | – | –
O=C([C@H](c1ccc(Cl)cc1)c1cccnc1)N1CCN(c2ccc(C(F)(F)F)cc2)CC1 | – | – | – | > 100 | 4.5 | 1.6 (≈ 3.48 µM) | 17000 | –
Cc1ccccc1CN1CCC(N(c2ccc(C(F)(F)F)cc2)c2cccnc2)CC1 | – | – | – | > 100 | > 5.3 | 3.1 (≈ 7.29 µM) | – | –
O=C(C(c1ccc(Cl)cc1)c1cccnc1)N1CCN(c2ccc(C(F)(F)F)cc2)CC1 (racemic) | Active | – | Non-toxic | > 100 | 4.5 | 1.6 (≈ 3.48 µM) | 16000 | Activity [12]: Non-toxic; Activity [2]: Active; Activity [13]: Non-toxic; Activity [14]: Active; Activity [4]: inactive; Activity [5]: Active
N#Cc1ccc(C(O)(c2ccc(C(F)(F)F)cc2)c2cccnc2)c(F)c1 (stereo unspecified) | Active | – | Non-toxic | – | – | – | – | –
O=C(C(c1ccc(Cl)cc1)c1cccnc1)N1CCN(c2ccc(C(F)(F)F)cn2)CC1 (stereo unspecified) | – | 12 | Non-toxic | – | 4.2 | 3.1 (≈ 6.73 µM) | 7000 | Kinetic solubility ([8]; buffer): 25 µg/mL
N#Cc1ccccc1N1CCC(N(c2ccc(C(F)(F)F)cc2)c2cccnc2)CC1 | – | – | – | > 100 | 4.9 | < 1.6 | 5200 | –
FC(F)(F)c1ccc(N2CCC(N(c3ccc(C(F)(F)F)cc3)c3cccnc3)CC2)cc1 | – | 17 | – | – | – | – | – | –
FC(F)(F)c1ccc(N(c2cccnc2)C2CCN(c3ccc(C(F)(F)F)cn3)CC2)cc1 | Active | 17 | Non-toxic | > 100 | > 5.3 | < 1.6 | – | Activity [12]: Non-toxic; half-life [15]: 12.5 h; half-life [16]: 8.6 h; Vd [17]: 4.4 L/kg; Activity [13]: Non-toxic; Activity [4]: Active; Activity [5]: Active; F [18]: 95%; clearance [19]: 8.1 mL/min/kg
N#Cc1ccc(C(C(=O)N2CCN(c3ccc(C(F)(F)F)cc3)CC2)c2cccnc2)cc1 (stereo unspecified) | – | 12 | Non-toxic | > 100 | 3.8 | 3.1 (≈ 6.88 µM) | > 20000 | –
N#Cc1ccc(C(c2cccnc2)N2CCC(NC(=O)c3c(F)cccc3F)CC2)cc1 (stereo unspecified) | inactive | 19 | Non-toxic | – | – | – | – | –
CS(=O)(=O)c1ccc(N2CCC(N(c3ccc(C#N)cc3)c3cccnc3)CC2)cc1 | – | 2 | Non-toxic | 25 (≈ 57.8 µM) | 3 | < 1.6 | 12000 | –
CS(=O)(=O)c1ccc(N2CCN(C(=O)C(c3ccc(C#N)cc3)c3cccnc3)CC2)cc1 (stereo unspecified) | – | 24 | Non-toxic | 25 (≈ 54.3 µM) | 2.4 | 3.1 (≈ 6.73 µM) | > 20000 | –
N#Cc1ccc(C(O)(c2ccc(C(F)(F)F)cc2)c2cccnc2)cc1 (stereo unspecified) | Active | – | Non-toxic | – | – | – | – | –
